The list is not random: actives were taken first. Their share in the collection is about 2.9%.
M1 PAM parental – nonselective activator or artifact in parental CHO-K1 calcium assay; ATP EC20, Fluo-8 calcium fluorescence; 0% at ATP EC20, 100% at ATP max; activation, % at 3 µM; 360,000 compounds, 0.02% hits; AID 602247;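 active means activation above the run cutoff, the mean activation of all test compounds plus 3 SD, cut at about 40% in these data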;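 further: peak over basal fluorescence ratio in a 140 s read after ATP addition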
CHO-K1 Ca antag – M1 antagonist counterscreen hit in parental CHO-K1 cells; 360,000 compounds, 0.6% hits; ATP-induced calcium, Fluo-8 fluorescence; inhibition, % at 3 µM;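 active means inhibition above a per-plate cutoff, the plate's mean sample inhibition plus 3 SD, cut at about 24% in these data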;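 further: 0% = DMSO plus EC80 ATP and 100% = DMSO alone without ATP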
OX1R antag-1 – antagonists of human orexin 1 receptor; O43613; CHO/OX1R cells, Fluo-8 calcium fluorescence, orexin A; inhibition, % at 5 µM; 330,000 compounds, 0.43% hits; AID 434989;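 active means inhibition above its plate's threshold, mean inhibition of all tested compounds on the plate plus 3 SD, cut at about 37% in these data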;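 further: 0% = orexin A challenge wells and 100% = SB-334867-A antagonist wells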
Target sequence (O43613 whole entry, looked up): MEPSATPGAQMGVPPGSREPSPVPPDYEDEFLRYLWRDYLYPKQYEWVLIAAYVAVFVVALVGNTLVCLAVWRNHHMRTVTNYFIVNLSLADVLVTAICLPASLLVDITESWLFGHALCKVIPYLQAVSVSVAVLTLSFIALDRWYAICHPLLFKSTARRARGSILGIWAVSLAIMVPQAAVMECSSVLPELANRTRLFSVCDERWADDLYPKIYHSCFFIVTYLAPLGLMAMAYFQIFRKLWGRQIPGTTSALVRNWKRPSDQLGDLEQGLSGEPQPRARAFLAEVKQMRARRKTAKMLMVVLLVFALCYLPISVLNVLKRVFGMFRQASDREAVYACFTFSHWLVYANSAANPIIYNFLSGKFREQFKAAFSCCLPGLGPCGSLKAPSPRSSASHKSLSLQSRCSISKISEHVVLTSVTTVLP
OX1R antag-2 – antagonists of human orexin 1 receptor (OX1R). O43613. OX1R-expressing cells, FRET antagonist read-out. inhibition, % at 6.6 µM. 330,000 compounds, 1.8% hits; in the data active means inhibition mostly above about 38%, no sharp cut-off; inactive means mostly below about 40%;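 further: 0% = agonist challenge alone and 100% = reference antagonist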
CHO parental Ca – counter-screen for OX1R antagonists: effect in parental CHO cells; parental CHO-K1, ATP-induced calcium, Fluo-8 fluorescence; inhibition, % at 5.6 µM; 330,000 compounds, 0.63% hits;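 active means inhibition above that plate's mean sample inhibition plus 3 SD, cut at about 26% in these data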;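 further: 0% = ATP-challenged DMSO wells and 100% = DMSO wells without ATP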
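Assay system – parental CHO cells · Reagent – ATP stimulus · Detection – intracellular calcium via Fluo-8 no-wash fluorescent dye · Evaluation – percent inhibition of ATP-evoked calcium rise, normalized to controls · Controls – ATP wells versus no-ATP DMSO wells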
M1 ag parental – counter-screen for M1 agonists: effect in parental CHO-K1 cells | Fluo-8 calcium fluorescence; scaled to maximal ATP response, vehicle zero | activation, % at 3 µM | 360,000 compounds, 0.48% hits | AID 602248; in the data active means activation above about 15%;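 further: untransfected CHO-K1 host cells lacking M1 receptor as counterscreen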
Numbers without * were called inactive; x = no result shown.

SMILES | M1 PAM parental | CHO-K1 Ca antag | OX1R antag-1 | OX1R antag-2 | CHO parental Ca | M1 ag parental
Cc1nc2ccc(N=NC3=C(O)CCCC3=O)cc2s1 | 11.9 | -5.3 | -1.9 | 29.6 | -8.7 | -0.1
COc1ccc(S(=O)(=O)N2CCN(Cc3c[nH]c4ccccc34)CC2)cc1 | 19.7 | -13.6 | -14.1 | 4.5 | -11.9 | 0.5
CCOC(=O)CNC(=O)CNC(=O)c1nn(-c2ccc(OC)c(Cl)c2)c(=O)c2ccccc12 | -9.5 | 25.9* | -19.3 | 8.1 | -22.4 | 1.8
CC(=O)Nc1ccc(S(=O)(=O)Nc2cccc3[nH]ncc23)cc1 | -16.7 | 30.9* | -5.8 | 9.5 | 4.1 | 12.9
CCCn1c(SCC(=O)Nc2ccc(F)c(Cl)c2)nc(O)cc1=O | 4.0 | 2.0 | 13.3 | 4.3 | 30.5* | -0.6
CSc1cccc(NC(=O)CN(C)S(=O)(=O)c2ccccc2)c1 | 6.6 | -19.6 | 7.1 | 49.6* | -13.7 | 6.9
Cc1cc(C(F)(F)F)nc(SCCN2CCCCC2)c1C#N | 22.2 | -10.2 | -10.2 | 9.5 | -8.9 | 1.4
CSc1cccc(NC(=O)NCc2cccc(CNC(=O)Nc3cccc(SC)c3)c2)c1 | 4.6 | -3.4 | 13.6 | 39.8 | -5.6 | 1.4
N#Cc1ccccc1CSc1nc2ccc(NC(=O)c3ccccc3C(=O)O)cc2s1 | -12.4 | 31.2* | -18.9 | 16.6 | -14.6 | 2.6
Cc1ccsc1-c1nc(CSCC(=O)NCc2ccc3c(c2)OCO3)c(C)o1 | 10.8 | -6.3 | -29.9 | 39.7* | -12.3 | 1.0
COc1ccc(-n2cc(CN(C)C(C)c3ccncn3)c(-c3cccc(F)c3)n2)cc1 (centres undefined) | 4.7 | -15.2 | -30.4 | 2.3 | -19.3 | 1.9
CCc1c(N)nc(N)nc1Nc1ccccc1C | 2.5 | -15.4 | x | x | x | 2.6
NC(=O)C1CCN(C(=O)CSc2nc3ccccc3s2)CC1 | -6.6 | 23.8* | -5.8 | 26.1 | 0.5 | -0.3
O=C(O)c1ccc(N2C(=O)CC(SC(=NCc3ccc4c(c3)OCO4)Nc3ccccc3)C2=O)cc1 (centres undefined) | 10.7 | -4.8 | -0.2 | 6.9 | -2.2 | -0.1
CC(C)n1cc(/C=C/c2cc[n+](C)cc2)c2ccccc21 | 4.3 | -7.0 | x | x | x | 5.2
CCc1nc2c(OCC3COc4ccccc4O3)cccn2c1N(C)C(=O)c1ccc(OC)cc1 (centres undefined) | -0.3 | -1.0 | x | x | x | 0.2
CCN1C(=O)/C(=C\C=C\c2ccccc2[N+](=O)[O-])SC1=S | 4.7 | 4.7 | x | x | x | 0.6
Cc1nnsc1C(=O)NC1CCCc2c1cnn2-c1ccc(F)cc1F (centres undefined) | -14.4 | 14.7 | -0.7 | 24.9 | 20.7 | 10.2
O=C(COc1ccc(Cl)cc1Cl)NNC(=S)NC(=O)c1ccco1 | 12.2 | -8.7 | -17.6 | 8.1 | -12.3 | 0.3
Cc1cccc(NC(=S)N(CCCN2CCCC2)Cc2cccn2Cc2ccc(Cl)cc2)c1 | 12.9 | 0.0 | -22.1 | 14.2 | -10.2 | 16.6*
O=C(N/N=C\c1c(O)ccc2ccccc12)c1cncc(Br)c1 | -11.3 | 6.4 | 63.4* | 72.6* | 67.4* | 39.4*
COc1ccc(OC)c(C(=O)N2CCC(C(=O)c3ccc(F)cc3)CC2)c1 | -7.3 | 24.0* | -18.4 | 5.2 | -13.3 | 0.8
COc1cc([N+](=O)[O-])c2ncsc2c1 | 1.0 | 1.0 | -7.3 | 69.2* | -11.3 | -0.1
O=C(NC1(Cc2ccccc2)CCN(Cc2ccc(-c3ccccc3)cc2)C1=O)c1ccccc1 (centres undefined) | -11.8 | 4.2 | -2.0 | 0.9 | -14.8 | 2.3
COc1ccc(NC(=O)C2CCCN2S(=O)(=O)c2ccc(C)cc2)cc1 (centres undefined) | -6.1 | 2.3 | 1.8 | 27.4 | -8.4 | 0.1
SMILES | M1 PAM parental | CHO-K1 Ca antag | OX1R antag-1 | OX1R antag-2 | CHO parental Ca | M1 ag parental
N#Cc1ccc(Nc2nc(-c3ccc(O)cc3O)cs2)cc1C(F)(F)F | 1.6 | -6.5 | 31.8 | 53.0* | 2.5 | 3.7
COc1ccc(CN(CCN(C)C)c2ccccn2)cc1 | x | x | -3.0 | 17.1 | -12.0 | x
C=CCNc1nc(Nc2ccc([N+](=O)[O-])cc2)nc(OC)n1 | -5.4 | 29.3* | -18.5 | 10.7 | -17.5 | -0.8
Cc1ccc(C(=O)N(CCc2ccccc2)Cc2ccccc2)cc1S(=O)(=O)N1CCCCC1 | 3.2 | -3.1 | 1.1 | 13.9 | 34.9* | 1.3
O=C1c2ccccc2C(=O)c2[nH]cnc21 | 2.4 | 3.1 | x | x | x | 0.2
Cc1nn(-c2ccccc2)c(Cl)c1/C=N/NC(=O)c1ccco1 | 8.3 | 6.3 | -9.9 | 44.8* | -3.6 | 0.5
Nc1ccc2c3c(cccc13)C(=O)N(c1ccccc1)C2=O | -19.9 | 25.7* | x | x | x | 50.2*
CCOC(=O)c1cccc(NC(=O)CCNS(=O)(=O)c2cc(Br)cnc2N)c1 | 15.8 | -8.4 | 22.3 | 62.7* | -7.8 | 6.0
O=C(c1cccc(F)c1)N1CCCC(C(=O)N2CCCCCC2)C1 (centres undefined) | 9.6 | -6.9 | -13.6 | -9.3 | -16.1 | 0.5
O=C(c1cc(-c2ccc(F)cc2)no1)N1CCN(Cc2ccc3c(c2)OCO3)CC1 | 10.2 | -4.8 | -9.8 | 3.0 | 1.6 | 0.1
C/C(=N\NC(=O)c1ccc([N+](=O)[O-])cc1)c1cccc([N+](=O)[O-])c1 | 18.3 | 4.9 | -8.8 | 64.2* | -11.4 | 0.2
O=C(CN1C(=O)NC2(CCCC2)C1=O)Nc1cc(Cl)ccc1N1CCOCC1 | 9.0 | -3.7 | -22.2 | 12.3 | -1.1 | 6.8
COc1ccc(Cl)cc1NC(=O)CN(C)C(=O)CCNC(=O)c1ccccc1OC | 1.0 | 12.3 | 0.3 | 24.0 | -20.9 | -0.2
CC(C)(C)c1ccc(C(=O)NC(=S)NNC(=O)c2cccs2)cc1 | -16.3 | 10.5 | 33.1 | 1.3 | 30.8 | 85.3*
Cc1ccc(C)c(NC(=O)CN2C(=O)CC(C)S(=O)(=O)c3ccccc32)c1 (centres undefined) | 3.6 | -5.3 | -2.6 | 3.4 | -6.6 | 0.5
Cc1ccc(S(=O)(=O)CCC(=O)OCC(=O)NCC(=O)Nc2c(C)cc(C)cc2C)cc1 | 9.6 | 1.0 | -5.8 | 10.8 | -22.0 | 0.0
Cc1cnc(N=Nc2ccccc2)[nH]1 | 9.3 | -10.7 | x | x | x | 0.4
COc1ccc(/C=C2/SC(=O)N(NS(=O)(=O)c3ccccc3)C2=S)cc1OC | -4.2 | -24.8 | -4.6 | 42.8* | -16.8 | 6.6
COCC(=O)N1CCC(Oc2ccc(C(=O)N[C@H](C(=O)OC)C(C)C)cc2)CC1 | 1.8 | 3.1 | -4.7 | 7.7 | 3.4 | 0.2
COc1cccc(NS(=O)(=O)c2ccc(-n3cccn3)cc2)c1 | -0.4 | 12.2 | -11.3 | 27.1 | -2.6 | 16.2*
Cc1nnc(N/N=C/c2cccc(C(F)(F)F)c2)n1N | 2.2 | -11.2 | -1.0 | 22.1 | -9.4 | 1.2
Nc1cccc(N2C(=O)c3cccc4c(N)ccc(c34)C2=O)c1 | -3.1 | -7.5 | 15.6 | 9.9 | 19.6 | 15.3*
C=CCn1c(C)c(/C=C/c2cc[n+](C)cc2)c2ccccc21 | 6.9 | -5.5 | 1.2 | 47.8* | 16.1 | 6.3
